Measurements as given in ChEMBL document CHEMBL3044834, “Novel protoporphyrinogen oxidase inhibitors: 3H-pyrazolo[3,4-d][1,2,3]triazin-4-one derivatives” (J Agric Food Chem, 2008).

test system: Amaranthus retroflexus; assay: Herbicidal activity against Amaranthus retroflexus assessed as inhibition of fresh weed plant weight at 1500 g/ha using post-emergence treatment protocol; type: functional
Procedure, shortened: (§1)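 Test compounds made up as emulsions by dissolving in 100 µL N,N-dimethylformamide, then adding a little Tween 20 and water. For post-emergence, weed seedlings at one leaf and one stem were sprayed at the same rates as the pre-emergence test. Fresh weight was recorded 15 days after treatment and expressed as percent inhibition versus controls. All treatments were run in triplicate.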

Structure (SMILES)	inhibition at 1500 g/ha [%]
C=CCOc1cc(-n2nnc3nn(CC=C)cc3c2=O)c(F)cc1Cl	100
CCCN1C(=O)COc2cc(F)c(-n3nnc4c(cnn4C)c3=O)cc21	54.1

test system: Amaranthus retroflexus; assay: Herbicidal activity against Amaranthus retroflexus assessed as inhibition of fresh weed plant weight at 187.5 g/ha using pre-emergence treatment protocol; type: functional

Structure (SMILES)	inhibition at 187.5 g/ha [%]
C=CCOc1cc(-n2nnc3nn(CC=C)cc3c2=O)c(F)cc1Cl	100
CCCN1C(=O)COc2cc(F)c(-n3nnc4c(cnn4C)c3=O)cc21	89.5

test system: Amaranthus retroflexus; assay: Herbicidal activity against Amaranthus retroflexus assessed as inhibition of fresh weed plant weight at 750 g/ha using pre-emergence treatment protocol; type: functional; procedure, shortened: as §1

Structure (SMILES)	inhibition at 750 g/ha [%]
C=CCOc1cc(-n2nnc3nn(CC=C)cc3c2=O)c(F)cc1Cl	100
CCCN1C(=O)COc2cc(F)c(-n3nnc4c(cnn4C)c3=O)cc21	95.3

test system: Brassica rapa subsp. oleifera; assay: Herbicidal activity against Brassica rapa subsp. oleifera assessed as inhibition of fresh weed plant weight at 93.75 g/ha using pre-emergence treatment protocol; type: functional

Structure (SMILES)	inhibition at 93.75 g/ha [%]
CCCN1C(=O)COc2cc(F)c(-n3nnc4c(cnn4C)c3=O)cc21	32.2

test system: Echinochloa crus-galli; assay: Herbicidal activity against Echinochloa crus-galli (barnyard grass) assessed as inhibition of fresh weed plant weight at 1500 g/ha using post-emergence treatment protocol; type: functional; procedure, shortened: as §1

Structure (SMILES)	inhibition at 1500 g/ha [%]
C=CCOc1cc(-n2nnc3nn(CC=C)cc3c2=O)c(F)cc1Cl	35.8
CCCN1C(=O)COc2cc(F)c(-n3nnc4c(cnn4C)c3=O)cc21	46.9

test system: Brassica rapa subsp. oleifera; assay: Herbicidal activity against Brassica rapa subsp. oleifera assessed as inhibition of fresh weed plant weight at 1500 g/ha using pre-emergence treatment protocol; type: functional

Structure (SMILES)	inhibition at 1500 g/ha [%]
C=CCOc1cc(-n2nnc3nn(CC=C)cc3c2=O)c(F)cc1Cl	50.7
CCCN1C(=O)COc2cc(F)c(-n3nnc4c(cnn4C)c3=O)cc21	100

test system: Amaranthus retroflexus; assay: Herbicidal activity against Amaranthus retroflexus assessed as inhibition of fresh weed plant weight at 187.5 g/ha using post-emergence treatment protocol; type: functional; procedure, shortened: as §1

Structure (SMILES)	inhibition at 187.5 g/ha [%]
C=CCOc1cc(-n2nnc3nn(CC=C)cc3c2=O)c(F)cc1Cl	36.6

test system: Echinochloa crus-galli; assay: Herbicidal activity against Echinochloa crus-galli (barnyard grass) assessed as inhibition of fresh weed plant weight at 750 g/ha using pre-emergence treatment protocol; type: functional

Structure (SMILES)	inhibition at 750 g/ha [%]
C=CCOc1cc(-n2nnc3nn(CC=C)cc3c2=O)c(F)cc1Cl	22.1
CCCN1C(=O)COc2cc(F)c(-n3nnc4c(cnn4C)c3=O)cc21	91.2

test system: Echinochloa crus-galli; assay: Herbicidal activity against Echinochloa crus-galli (barnyard grass) assessed as inhibition of fresh weed plant weight at 750 g/ha using post-emergence treatment protocol; type: functional; procedure, shortened: as §1

Structure (SMILES)	inhibition at 750 g/ha [%]
C=CCOc1cc(-n2nnc3nn(CC=C)cc3c2=O)c(F)cc1Cl	18

test system: Digitaria sanguinalis; assay: Herbicidal activity against Digitaria sanguinalis (hairy crabgrass) assessed as inhibition of fresh weed plant weight at 750 g/ha using pre-emergence treatment protocol; type: functional

Structure (SMILES)	inhibition at 750 g/ha [%]
C=CCOc1cc(-n2nnc3nn(CC=C)cc3c2=O)c(F)cc1Cl	8.7
CCCN1C(=O)COc2cc(F)c(-n3nnc4c(cnn4C)c3=O)cc21	87.8

test system: Amaranthus retroflexus; assay: Herbicidal activity against Amaranthus retroflexus assessed as inhibition of fresh weed plant weight at 375 g/ha using pre-emergence treatment protocol; type: functional

Structure (SMILES)	inhibition at 375 g/ha [%]
C=CCOc1cc(-n2nnc3nn(CC=C)cc3c2=O)c(F)cc1Cl	100
CCCN1C(=O)COc2cc(F)c(-n3nnc4c(cnn4C)c3=O)cc21	93.2

test system: Digitaria sanguinalis; assay: Herbicidal activity against Digitaria sanguinalis (hairy crabgrass) assessed as inhibition of fresh weed plant weight at 375 g/ha using post-emergence treatment protocol; type: functional; procedure, shortened: as §1

Structure (SMILES)	inhibition at 375 g/ha [%]
C=CCOc1cc(-n2nnc3nn(CC=C)cc3c2=O)c(F)cc1Cl	33.3

test system: Brassica rapa subsp. oleifera; assay: Herbicidal activity against Brassica rapa subsp. oleifera assessed as inhibition of fresh weed plant weight at 375 g/ha using post-emergence treatment protocol; type: functional; procedure, shortened: as §1

Structure (SMILES)	inhibition at 375 g/ha [%]
C=CCOc1cc(-n2nnc3nn(CC=C)cc3c2=O)c(F)cc1Cl	8.6

test system: Brassica rapa subsp. oleifera; assay: Herbicidal activity against Brassica rapa subsp. oleifera assessed as inhibition of fresh weed plant weight at 1500 g/ha using post-emergence treatment protocol; type: functional; procedure, shortened: as §1

Structure (SMILES)	inhibition at 1500 g/ha [%]
C=CCOc1cc(-n2nnc3nn(CC=C)cc3c2=O)c(F)cc1Cl	60.8
CCCN1C(=O)COc2cc(F)c(-n3nnc4c(cnn4C)c3=O)cc21	20.5

test system: Echinochloa crus-galli; assay: Herbicidal activity against Echinochloa crus-galli (barnyard grass) assessed as inhibition of fresh weed plant weight at 187.5 g/ha using post-emergence treatment protocol; type: functional; procedure, shortened: as §1

Structure (SMILES)	inhibition at 187.5 g/ha [%]
C=CCOc1cc(-n2nnc3nn(CC=C)cc3c2=O)c(F)cc1Cl	14.1

test system: Echinochloa crus-galli; assay: Herbicidal activity against Echinochloa crus-galli (barnyard grass) assessed as inhibition of fresh weed plant weight at 93.75 g/ha using pre-emergence treatment protocol; type: functional

Structure (SMILES)	inhibition at 93.75 g/ha [%]
CCCN1C(=O)COc2cc(F)c(-n3nnc4c(cnn4C)c3=O)cc21	0

test system: Amaranthus retroflexus; assay: Herbicidal activity against Amaranthus retroflexus assessed as inhibition of fresh weed plant weight at 375 g/ha using post-emergence treatment protocol; type: functional; procedure, shortened: as §1

Structure (SMILES)	inhibition at 375 g/ha [%]
C=CCOc1cc(-n2nnc3nn(CC=C)cc3c2=O)c(F)cc1Cl	100

test system: Echinochloa crus-galli; assay: Herbicidal activity against Echinochloa crus-galli (barnyard grass) assessed as inhibition of fresh weed plant weight at 187.5 g/ha using pre-emergence treatment protocol; type: functional; procedure, shortened: as §1

Structure (SMILES)	inhibition at 187.5 g/ha [%]
C=CCOc1cc(-n2nnc3nn(CC=C)cc3c2=O)c(F)cc1Cl	0
CCCN1C(=O)COc2cc(F)c(-n3nnc4c(cnn4C)c3=O)cc21	28.4

test system: Brassica rapa subsp. oleifera; assay: Herbicidal activity against Brassica rapa subsp. oleifera assessed as inhibition of fresh weed plant weight at 375 g/ha using pre-emergence treatment protocol; type: functional

Structure (SMILES)	inhibition at 375 g/ha [%]
C=CCOc1cc(-n2nnc3nn(CC=C)cc3c2=O)c(F)cc1Cl	13.4
CCCN1C(=O)COc2cc(F)c(-n3nnc4c(cnn4C)c3=O)cc21	57.1

test system: Digitaria sanguinalis; assay: Herbicidal activity against Digitaria sanguinalis (hairy crabgrass) assessed as inhibition of fresh weed plant weight at 93.75 g/ha using pre-emergence treatment protocol; type: functional

Structure (SMILES)	inhibition at 93.75 g/ha [%]
CCCN1C(=O)COc2cc(F)c(-n3nnc4c(cnn4C)c3=O)cc21	3.9

test system: Digitaria sanguinalis; assay: Herbicidal activity against Digitaria sanguinalis (hairy crabgrass) assessed as inhibition of fresh weed plant weight at 375 g/ha using pre-emergence treatment protocol; type: functional

Structure (SMILES)	inhibition at 375 g/ha [%]
C=CCOc1cc(-n2nnc3nn(CC=C)cc3c2=O)c(F)cc1Cl	4.3
CCCN1C(=O)COc2cc(F)c(-n3nnc4c(cnn4C)c3=O)cc21	65.4

test system: Digitaria sanguinalis; assay: Herbicidal activity against Digitaria sanguinalis (hairy crabgrass) assessed as inhibition of fresh weed plant weight at 1500 g/ha using pre-emergence treatment protocol; type: functional

Structure (SMILES)	inhibition at 1500 g/ha [%]
C=CCOc1cc(-n2nnc3nn(CC=C)cc3c2=O)c(F)cc1Cl	18
CCCN1C(=O)COc2cc(F)c(-n3nnc4c(cnn4C)c3=O)cc21	94.1

test system: Brassica rapa subsp. oleifera; assay: Herbicidal activity against Brassica rapa subsp. oleifera assessed as inhibition of fresh weed plant weight at 750 g/ha using post-emergence treatment protocol; type: functional; procedure, shortened: as §1

Structure (SMILES)	inhibition at 750 g/ha [%]
C=CCOc1cc(-n2nnc3nn(CC=C)cc3c2=O)c(F)cc1Cl	32.6

test system: Amaranthus retroflexus; assay: Herbicidal activity against Amaranthus retroflexus assessed as inhibition of fresh weed plant weight at 750 g/ha using post-emergence treatment protocol; type: functional; procedure, shortened: as §1

Structure (SMILES)	inhibition at 750 g/ha [%]
C=CCOc1cc(-n2nnc3nn(CC=C)cc3c2=O)c(F)cc1Cl	100

test system: Amaranthus retroflexus; assay: Herbicidal activity against Amaranthus retroflexus assessed as inhibition of fresh weed plant weight at 1500 g/ha using pre-emergence treatment protocol; type: functional

Structure (SMILES)	inhibition at 1500 g/ha [%]
C=CCOc1cc(-n2nnc3nn(CC=C)cc3c2=O)c(F)cc1Cl	100
CCCN1C(=O)COc2cc(F)c(-n3nnc4c(cnn4C)c3=O)cc21	100

test system: Digitaria sanguinalis; assay: Herbicidal activity against Digitaria sanguinalis (hairy crabgrass) assessed as inhibition of fresh weed plant weight at 1500 g/ha using post-emergence treatment protocol; type: functional; procedure, shortened: as §1

Structure (SMILES)	inhibition at 1500 g/ha [%]
C=CCOc1cc(-n2nnc3nn(CC=C)cc3c2=O)c(F)cc1Cl	60.7
CCCN1C(=O)COc2cc(F)c(-n3nnc4c(cnn4C)c3=O)cc21	47.5

test system: Digitaria sanguinalis; assay: Herbicidal activity against Digitaria sanguinalis (hairy crabgrass) assessed as inhibition of fresh weed plant weight at 187.5 g/ha using post-emergence treatment protocol; type: functional; procedure, shortened: as §1

Structure (SMILES)	inhibition at 187.5 g/ha [%]
C=CCOc1cc(-n2nnc3nn(CC=C)cc3c2=O)c(F)cc1Cl	22.2

test system: Amaranthus retroflexus; assay: Herbicidal activity against Amaranthus retroflexus assessed as inhibition of fresh weed plant weight at 93.75 g/ha using pre-emergence treatment protocol; type: functional

Structure (SMILES)	inhibition at 93.75 g/ha [%]
CCCN1C(=O)COc2cc(F)c(-n3nnc4c(cnn4C)c3=O)cc21	83.8

test system: Echinochloa crus-galli; assay: Herbicidal activity against Echinochloa crus-galli (barnyard grass) assessed as inhibition of fresh weed plant weight at 375 g/ha using pre-emergence treatment protocol; type: functional; procedure, shortened: as §1

Structure (SMILES)	inhibition at 375 g/ha [%]
C=CCOc1cc(-n2nnc3nn(CC=C)cc3c2=O)c(F)cc1Cl	18.4
CCCN1C(=O)COc2cc(F)c(-n3nnc4c(cnn4C)c3=O)cc21	69.6

test system: Brassica rapa subsp. oleifera; assay: Herbicidal activity against Brassica rapa subsp. oleifera assessed as inhibition of fresh weed plant weight at 750 g/ha using pre-emergence treatment protocol; type: functional

Structure (SMILES)	inhibition at 750 g/ha [%]
C=CCOc1cc(-n2nnc3nn(CC=C)cc3c2=O)c(F)cc1Cl	23.9
CCCN1C(=O)COc2cc(F)c(-n3nnc4c(cnn4C)c3=O)cc21	79.9

test system: Echinochloa crus-galli; assay: Herbicidal activity against Echinochloa crus-galli (barnyard grass) assessed as inhibition of fresh weed plant weight at 1500 g/ha using pre-emergence treatment protocol; type: functional

Structure (SMILES)	inhibition at 1500 g/ha [%]
C=CCOc1cc(-n2nnc3nn(CC=C)cc3c2=O)c(F)cc1Cl	39.6
CCCN1C(=O)COc2cc(F)c(-n3nnc4c(cnn4C)c3=O)cc21	94.8

test system: Brassica rapa subsp. oleifera; assay: Herbicidal activity against Brassica rapa subsp. oleifera assessed as inhibition of fresh weed plant weight at 187.5 g/ha using pre-emergence treatment protocol; type: functional

Structure (SMILES)	inhibition at 187.5 g/ha [%]
C=CCOc1cc(-n2nnc3nn(CC=C)cc3c2=O)c(F)cc1Cl	3
CCCN1C(=O)COc2cc(F)c(-n3nnc4c(cnn4C)c3=O)cc21	38.5

test system: Digitaria sanguinalis; assay: Herbicidal activity against Digitaria sanguinalis (hairy crabgrass) assessed as inhibition of fresh weed plant weight at 750 g/ha using post-emergence treatment protocol; type: functional; procedure, shortened: as §1

Structure (SMILES)	inhibition at 750 g/ha [%]
C=CCOc1cc(-n2nnc3nn(CC=C)cc3c2=O)c(F)cc1Cl	44.4

test system: Digitaria sanguinalis; assay: Herbicidal activity against Digitaria sanguinalis (hairy crabgrass) assessed as inhibition of fresh weed plant weight at 187.5 g/ha using pre-emergence treatment protocol; type: functional

Structure (SMILES)	inhibition at 187.5 g/ha [%]
C=CCOc1cc(-n2nnc3nn(CC=C)cc3c2=O)c(F)cc1Cl	0
CCCN1C(=O)COc2cc(F)c(-n3nnc4c(cnn4C)c3=O)cc21	14.2

test system: Echinochloa crus-galli; assay: Herbicidal activity against Echinochloa crus-galli (barnyard grass) assessed as inhibition of fresh weed plant weight at 375 g/ha using post-emergence treatment protocol; type: functional; procedure, shortened: as §1

Structure (SMILES)	inhibition at 375 g/ha [%]
C=CCOc1cc(-n2nnc3nn(CC=C)cc3c2=O)c(F)cc1Cl	16.1

test system: Brassica rapa subsp. oleifera; assay: Herbicidal activity against Brassica rapa subsp. oleifera assessed as inhibition of fresh weed plant weight at 187.5 g/ha using post-emergence treatment protocol; type: functional; procedure, shortened: as §1

Structure (SMILES)	inhibition at 187.5 g/ha [%]
C=CCOc1cc(-n2nnc3nn(CC=C)cc3c2=O)c(F)cc1Cl	6.3
